Data reported in PMC2787711 (Biochimica et biophysica acta, 2009).
“Also recorded” adds a separate entry of the source.

Assays:
[1] = target: center P of the yeast cytochrome bc1 complex (Saccharomyces cerevisiae, UniProt P00163+P08067); test: Pre-steady-state oxidant-induced reduction of cytochrome b through center P; type: biochemical; conditions: 2 µM inhibitor, bc1 complex pre-reduced with quinol, 3 µM antimycin
Procedure, shortened: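 Then 3 µM antimycin and 2 µM test compound added, 1 min further. Rapid-mixed with 3 µM cytochrome c; stopped-flow rapid-scanning spectroscopy at 24 °C. Absorbance change at 562 and 578 nm extracted; 12–19 data sets averaged.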

[2] = target: center N of the yeast cytochrome bc1 complex (Saccharomyces cerevisiae, UniProt P00163+P08067); test: Pre-steady-state reduction of cytochrome b through center N; type: biochemical; conditions: 2 µM NQ1, 3 µM stigmatellin, oxidized bc1 complex
Procedure, shortened: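 Stopped-flow rapid scanning at 24 °C: 1 µM oxidized yeast bc1 complex with 3 µM stigmatellin, with or without 2 µM test compound. Rapid-mixed with 30 µM 2,3-dimethoxy-5-methyl-6-decyl-1,4-benzoquinol. Cytochrome b reduction followed as absorbance time course at 562 and 578 nm; 12–19 data sets averaged.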

bovine bc1 complex = bovine bc1 complex (Bos taurus, UniProt P00157+P13272); test: Ubiquinol-cytochrome c reductase activity of purified bc1 complex; type: biochemical; conditions: for Selectivity Coefficient (comparison in words): IC50 bovine enzyme divided by IC50 yeast enzyme, Fig. 5
Procedure, shortened: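 Bovine heart bc1 complex, 2.5 nM, in phosphate pH 7.0 buffer with sucrose, EDTA, azide, KCN, dodecylmaltoside and 40 µM cytochrome c at 23 °C. Enzyme preincubated 1 min with increasing test compound; started with decylbenzoquinol; cytochrome c reduction read at 550 vs 539 nm. Duplicates averaged. IC50 taken from titration curves; Selectivity Coefficient = bovine IC50 / yeast IC50.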

[3] = cited from earlier work
avian malaria = conditions: cited from earlier work
malaria = conditions: cited from earlier work

## CC(CCCCCC(F)(F)F)CC1=C(O)C(=O)c2ccccc2C1=O (centres unmarked) [NQ1, 2-OH-3-(2-Me-trifluorooctyl)-naphthoquinone]
[1]
  inhibition of oxidant-induced reduction of cytochrome b through center P: completely inhibited
[2]
  effect on cytochrome b reduction through center N: no effect; also recorded: identical, superimposed kinetic traces in the presence and absence
Bovine bc1 complex
  Selectivity Coefficient (comparison in words): higher selectivity than atovaquone

## CCCCCCC(C)CC1=C(O)C(=O)c2c(C)cccc2C1=O (centres unmarked) [NQ2, 2-OH-3-(2-Me-octyl)-8-Me-naphthoquinone]
Bovine bc1 complex
  Selectivity Coefficient (comparison in words): higher selectivity than atovaquone

## Cc1cccc2c1C(=O)C(O)=C(CC(C)CCCCCC(F)(F)F)C2=O (centres unmarked) [NQ3, 2-OH-3-(2-Me-trifluorooctyl)-8-Me-naphthoquinone]
Bovine bc1 complex
  Selectivity Coefficient (comparison in words): higher selectivity than atovaquone

## CCCCCCC(C)CC1=C(O)C(=O)c2ccccc2C1=O (centres unmarked) [S-10576]
[3]
  metabolism and excretion in vivo: terminal two carbons of the side chain are modified by oxidation and the resulting more water soluble compound is rapidly excreted
Avian malaria
  efficacy against avian malaria: effective
malaria
  efficacy in humans: ineffective
Bovine bc1 complex
  Selectivity Coefficient (comparison in words): greatest selectivity
Bovine bc1 complex; Selectivity Coefficient = IC50 bovine enzyme divided by IC50 yeast enzyme
  Selectivity Coefficient relative to that of atovaquone: ~10 fold

## O=C1C(O)=C([C@H]2CC[C@H](c3ccc(Cl)cc3)CC2)C(=O)c2ccccc21 [atovaquone, 2-[trans-4-(4’-chlorophenyl)cyclohexyl]-3-hydroxy-1,4-hydroxynaphthoquinone, reference compound]
[1]
  inhibition of oxidant-induced reduction of cytochrome b through center P: greatly inhibited
